# Only some compounds are listed: those with a hit (about 2.2% of all), similar ones and a draw of the others.
# DAGLB inhibitor = DAGLB lipase inhibitors, primary screen, biochemical, fluorescence, HTS. inhibition, % at 5.17 µM. 340,000 compounds, 0.059% hits. HEK293T DAGLB membrane lysate, EnzChek fluorogenic substrate. Diacylglycerol lipase-beta (Homo sapiens), Q8NCG7; in the data active means inhibition above about 34%;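 further: 0% = enzyme with vehicle and 100% = wells lacking enzyme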
# Target sequence (Q8NCG7 whole entry, looked up): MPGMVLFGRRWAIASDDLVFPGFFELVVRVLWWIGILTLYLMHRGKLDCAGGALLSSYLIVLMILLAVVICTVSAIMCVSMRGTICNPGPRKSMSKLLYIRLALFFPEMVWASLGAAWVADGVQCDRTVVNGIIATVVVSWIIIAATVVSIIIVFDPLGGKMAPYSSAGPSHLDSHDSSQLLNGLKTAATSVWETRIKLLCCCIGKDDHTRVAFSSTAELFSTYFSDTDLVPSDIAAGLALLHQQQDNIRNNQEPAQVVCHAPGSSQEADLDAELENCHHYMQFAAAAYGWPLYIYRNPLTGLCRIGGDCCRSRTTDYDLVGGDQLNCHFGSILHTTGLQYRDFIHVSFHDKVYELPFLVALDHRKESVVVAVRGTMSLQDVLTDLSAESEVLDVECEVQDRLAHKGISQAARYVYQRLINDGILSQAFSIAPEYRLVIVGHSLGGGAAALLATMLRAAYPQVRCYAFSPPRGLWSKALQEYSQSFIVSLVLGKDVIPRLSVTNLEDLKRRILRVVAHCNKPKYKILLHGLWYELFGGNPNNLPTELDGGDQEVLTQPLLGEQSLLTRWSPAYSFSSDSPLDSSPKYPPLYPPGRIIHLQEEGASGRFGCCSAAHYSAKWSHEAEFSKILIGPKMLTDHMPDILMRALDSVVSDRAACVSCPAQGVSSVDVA
# DNA FID counter = compounds displacing fluorescent DNA intercalator, primary screen, artefact control for HCV NS3 helicase inhibitor project, biochemical, FID fluorescence; DNA fluorescent intercalator displacement; inhibition, % at 7.9 µM; 290,000 compounds, 0.17% hits; AID 1845, 2009; in the data active means inhibition above about 37%;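 further: 0% = vehicle and 100% = reference compound; higher means more ethidium bromide displaced from hairpin DNA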
# NS3 helicase inh = inhibitors of HCV NS3 helicase, primary screen, biochemical, Cy5 molecular beacon fluorescence; NS3 helicase DNA unwinding; inhibition, % at 10.9 µM; 290,000 compounds, 0.56% hits; AID 1800, 2009;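 active means inhibition above the mean of all tested compounds plus 3 SD, set per campaign, cut at about 35% in these data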;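 further: 0% = DMSO wells and 100% = thioflavine S control wells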
#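 Assay system – hepatitis C virus NS3 helicase domain fragment enzyme · Buffer or medium – MOPS pH 6.5, MgCl2, DTT, Tween20, BSA · Reagent – Cy5/quencher beacon DNA duplex and ATP to start · Compound – single 10.9 µM dose · Timing – 1 h at 25 °C · Technique – Cy5 beacon fluorescence read at start and 1 h · Measure – % inhibition of unwinding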
# GPR7 antagonist = GPR7 receptor antagonists, primary screen, cell-based, fluorescence, single concentration | Neuropeptides B/W receptor type 1 (Homo sapiens), P48145 | GPR7-expressing cells, fluorescence antagonist assay | inhibition, % at 4.4 µM | 290,000 compounds, 1.1% hits | AID 1861, 2009; in the data active means inhibition above about 16%, passing the limit was not always enough;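 further: cells stimulated with the agonist NPW; 0% = agonist with vehicle and 100% = vehicle without agonist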
# GRK2 inh = compounds blocking aptamer binding on GRK2 – biochemical, human GRK2, bead flow cytometry, HTS, primary screen; Beta-adrenergic receptor kinase 1 (Homo sapiens), P25098; FAM-aptamer displacement from GRK2; inhibition of aptamer binding, % at 10 µM; 330,000 compounds, 0.59% hits; AID 488847, 2010;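 active means inhibition of aptamer binding above 40%, roughly 3 SD of noise, on plates passing a quality check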;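 further: median bead fluorescence of bound FAM aptamer so fluorescent compounds give negative values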
# core dimer inh = inhibitors of HCV core protein dimerization, primary screen, biochemical, TR-FRET, high-throughput | TR-FRET GST/Flag-core106 dimerization, 1536-well | 300,000 compounds, 0.33% hits | AID 1899, 2009 | inhibition, % at 5 µM;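 active means inhibition above the mean of all tested compounds plus 3 SD, set per screening campaign, cut at about 45% in these data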
#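 Assay system – GST-tagged and Flag-tagged HCV core protein residues 1-106 · Quantity – core106 proteins, GST 13.5 nM and Flag 17 nM · Benchmarks – unlabelled core106 and no-GST-core106 wells · Read-out basis – percent inhibition of core106 dimerization signal · Detection – time-resolved FRET, ex 340 nm, em 617 and 671 nm · Schedule – 4 h at 22.5 °C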
# GPR7 antag conf = GPR7 receptor antagonists, confirmation, cell-based, fluorescence, single concentration; shares compounds with GPR7 antagonist; 2,400 compounds, 52% hits; inhibition, % at 4.4 µM; GPR7-expressing cells, calcium fluorescence antagonist mode; in the data active means inhibition above about 24%;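 further: stimulated with the GPR7 agonist NPW; 0% = agonist plus vehicle and 100% = vehicle alone without agonist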
# MCHR1 antag = MCHR1 antagonists in cells, counter-screen for GPR7 antagonist project, cell-based, fluorescence, human | shares compounds with GPR7 antagonist | MCHR1-expressing cells, fluorescence antagonist assay | inhibition, % at 4.4 µM | 2,400 compounds, 62% hits | AID 2148, 2009; in the data active means inhibition above about 22%;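 further: 0% = vehicle with agonist and 100% = vehicle without agonist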
# Active calls of the source: *; . = not tested or not shown.
SMILES,DAGLB inhibitor,DNA FID counter,NS3 helicase inh,GPR7 antagonist,GRK2 inh,core dimer inh,GPR7 antag conf,MCHR1 antag
CSc1ccc(-c2nc3cnccn3c2Nc2ccc3c(c2)OCO3)cc1,2,-14,-9,27*,2,-1,15,2
O=c1c2c(nc3cc(-c4ccc(F)cc4)[nH]n13)CCC2,-3,-3,18,30*,0,-10,-13,8
CN(CCOc1ccccc1)C(=O)c1cc(S(=O)(=O)N2CCOCC2)c(Cl)cc1Cl,-6,.,.,.,.,.,.,.
C#CCOC(=O)c1cc(Cl)c(=O)n(Cc2ccc(Cl)cc2Cl)c1,-4,-23,-7,15,3,-4,.,.
Cc1cccc([N+](=O)[O-])c1NC(=O)COC(=O)c1nc2nccc(C)n2n1,-6,.,.,.,2,.,.,.
COc1cc(/C=C2/C(=O)N(c3ccc(Br)cc3)N=C2C)cc([N+](=O)[O-])c1O,.,-12,1,-2,1,6,.,.
N#Cc1c(NC(=O)CCN2C(=O)c3ccccc3C2=O)oc(-c2ccccc2)c1-c1ccccc1,-3,-3,-18,-6,2,24,.,.
O=C(/C=C/c1ccco1)Nc1cc(Cl)ccc1C(=O)O,10,-8,20,-11,5,3,.,.
CCOc1ccc2nc(NC(=O)CSc3cn[nH]n3)sc2c1,1,-10,-13,22*,0,2,-4,6
COc1ccc(NC(=O)COc2ccccc2Cc2ccccc2)cc1S(N)(=O)=O,1,-28,-22,42*,0,4,45*,57*
CCCC(=O)NC(=S)Nc1ccc(S(=O)(=O)Nc2ccc(OCC)cc2)cc1,0,-16,-5,29*,0,12,53*,67*
CC(=O)c1c(C)[nH]c(C(=O)Nc2cccc(C(F)(F)F)c2)c1C,-1,2,24,33*,1,1,4,59*
O=C(CC1C(=O)NCCN1Cc1cccc(C(F)(F)F)c1)NCCc1cnccn1 (centres undefined),0,-12,-3,-13,1,-6,.,.
COc1ccccc1CNC(=O)c1csc(Cc2ccc(Cl)cc2)n1,-5,-19,-12,29*,1,18,22,45*
Cc1ccc(-c2cc3nc4c(c(=O)n3[nH]2)CCCC4)cc1,0,-1,1,0,1,7,.,.
COc1cc(C2C(C(=O)c3ccc(C)o3)=C(O)C(=O)N2CCN2CCOCC2)ccc1OCCC(C)C (centres undefined),2,-44,23,6,.,.,.,.
O=C1OC(/C=C/c2ccccc2)=NC/1=C/C=C/c1ccccc1,3,-30,17,0,5,19,.,.
COc1ccc(CCN2CC(C(=O)OC(C)C(=O)Nc3ccc(NC(C)=O)cc3)CC2=O)cc1OC (centres undefined),-3,.,.,.,.,.,.,.
N#C/C(=C/c1ccc(C(=O)O)cc1)C(=O)NCc1ccccc1,-1,-1,11,-8,5,3,.,.
O=C(CNc1ccc2ccccc2c1)N/N=C/c1ccc(C(=O)O)cc1,0,-38,1,-4,4,-6,.,.
CCOC(=O)c1c(NC(=O)c2cccnc2)sc(C(C)=O)c1C,0,-3,4,23*,0,-2,-1,-4
Cn1nc(C(=O)N2CCN(c3ccccn3)CC2)c2ccccc2c1=O,-1,.,.,.,10,-2,.,.
Cc1ccc(S(=O)(=O)N(C)S(=O)(=O)c2ccc(C#N)cc2)cc1,.,-12,5,25*,0,-2,19,25*
Cc1ccc(S(=O)(=O)N2CCCN(c3nc4cc(C)ccc4cc3C#N)CC2)cc1,0,-14,8,-6,2,43,.,.
O=C(c1ccccc1F)N1CCN(c2ccccc2F)CC1,-4,-6,17,3,0,0,.,.
SMILES,DAGLB inhibitor,DNA FID counter,NS3 helicase inh,GPR7 antagonist,GRK2 inh,core dimer inh,GPR7 antag conf,MCHR1 antag
COc1ccc(CCNC(=O)c2ccc3c(c2)N(Cc2ccc(F)cc2)CCS3)cc1OC,1,-38,-32,29*,3,8,31*,50*
CCCCn1nc(C(=O)Nc2ccc(-n3cnnn3)cc2)c2ccccc2c1=O,2,.,.,.,0,.,.,.
O=C(Cc1ccc([N+](=O)[O-])cc1)Nc1cccc(C(F)(F)F)c1,0,20,-16,39*,0,-10,30*,57*
CCC[C@@H](CN[C@@H](CNC)C(C)C)NCCCCc1ccccc1,1,21,-5,8,0,-6,.,.
COc1cc(C2c3sc(=O)[nH]c3SC3C(=O)N(c4ccc(Br)cc4)C(=O)C32)ccc1O (centres undefined),6,-23,16,-10,0,2,.,.
Cc1cc2oc(=O)cc(CNc3ccccc3F)c2cc1O,0,0,-4,38*,0,-10,44*,68*
CCn1c(Cc2ccccc2)nnc1SCc1ccc([N+](=O)[O-])cc1,-2,-15,-1,32*,0,2,14,-2
COc1ccc(CCNC(=O)CCNC(=O)c2ccc(Br)cc2)cc1OC,0,-16,-4,-11,1,-1,.,.
COc1ccc(-n2nc(C(=O)NCC(=O)N3CCC(C)CC3)c3ccccc3c2=O)c(OC)c1,-1,-39,4,1,1,-4,.,.
O=C(CN1CCC(c2nc3ccccc3s2)CC1)NCc1cccs1,0,-12,-16,48*,0,8,39*,57*
Nc1ncc([N+](=O)[O-])cc1S(=O)(=O)c1ccccc1,.,.,.,.,1,-2,.,.
Cc1cccc(C)c1NC(=O)NN1C(C)CCCC1C (centres undefined),1,-4,-1,-5,2,-12,.,.
Cc1ccc(-c2nn(-c3ccccc3)cc2CNCc2ccccc2)cc1,.,22,-46,23*,0,-4,41*,53*
CCCOc1ccc(N2C(=O)CC(N3CCN(c4nc5ccccc5s4)CC3)C2=O)cc1 (centres undefined),-2,-10,-4,42*,2,-1,-3,33*
N#CC(C#N)=Cc1cnc(N2CCN(c3ccccc3)CC2)s1,0,0,24,41*,1,3,12,42*
CC1=NN(C(N)=S)C(=O)C1N=Nc1ccc(O)cc1 (centres undefined),4,24,-4,0,.,.,.,.
